What was measured:
[1] = molecular target: Receptor-type tyrosine-protein kinase FLT3 (Homo sapiens, UniProt P36888); assay: Inhibition of recombinant His-tagged human FLT3 cytoplasmic domain expressed in baculovirus expression system by FRET assay
[2] = molecular target: T1, Mitogen-activated protein kinase kinase kinase 12 (Homo sapiens, UniProt Q12852); assay: Binding affinity to full length wild type human DLK (M1 to P859 residues) expressed in mammalian cells by KINOMEscan assay; format: cell-based
T1 sequence (Q12852 whole entry): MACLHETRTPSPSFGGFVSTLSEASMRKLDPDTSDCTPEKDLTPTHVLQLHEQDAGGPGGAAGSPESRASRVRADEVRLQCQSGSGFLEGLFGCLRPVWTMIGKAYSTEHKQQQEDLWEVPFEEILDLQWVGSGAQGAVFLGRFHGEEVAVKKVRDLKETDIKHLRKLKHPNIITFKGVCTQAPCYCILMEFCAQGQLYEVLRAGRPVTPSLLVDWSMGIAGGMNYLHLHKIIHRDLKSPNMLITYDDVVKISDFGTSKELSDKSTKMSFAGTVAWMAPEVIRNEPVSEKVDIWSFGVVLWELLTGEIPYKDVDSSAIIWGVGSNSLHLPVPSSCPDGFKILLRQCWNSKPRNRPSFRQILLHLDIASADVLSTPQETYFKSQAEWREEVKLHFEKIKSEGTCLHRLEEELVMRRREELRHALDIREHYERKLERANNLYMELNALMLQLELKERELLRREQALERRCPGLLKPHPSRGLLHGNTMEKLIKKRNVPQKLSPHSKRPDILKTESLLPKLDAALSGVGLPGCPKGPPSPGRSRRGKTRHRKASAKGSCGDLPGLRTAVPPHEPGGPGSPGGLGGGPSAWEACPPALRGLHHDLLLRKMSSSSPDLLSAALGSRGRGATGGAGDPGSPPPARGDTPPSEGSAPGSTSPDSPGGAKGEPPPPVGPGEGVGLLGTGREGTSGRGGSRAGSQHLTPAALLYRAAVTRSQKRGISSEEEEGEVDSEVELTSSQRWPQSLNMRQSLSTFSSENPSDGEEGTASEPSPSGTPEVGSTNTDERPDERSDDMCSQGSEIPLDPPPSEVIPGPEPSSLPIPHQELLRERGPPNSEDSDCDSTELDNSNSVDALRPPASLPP
Outline: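 Binding measured in an outsourced KINOMEscan profiling service, run alongside the homologous kinase LZK; the value is reported as a dissociation constant (Kd).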

[3] = molecular target: Glycogen synthase kinase-3 beta (Homo sapiens) (UniProt P49841); assay: Inhibition of recombinant full length His-tagged human GSK3beta expressed in baculovirus expression system at 1 uM by FRET relative to control
Homo sapiens [4] = species on record: Homo sapiens; assay: Binding affinity to GABA-gated chloride channel (unknown origin) receptor at 10 uM relative to control
Outline: (§1)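 Broad radioligand-binding and enzyme screening panel covering 42 targets (biogenic amine and neuropeptide receptors, ion channels, neurotransmitter transporters, acetylcholinesterase). Single test concentration of 10 μM. Results expressed as binding relative to control, with a hit defined as >50% of control.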

[5] = molecular target: Dual specificity tyrosine-phosphorylation-regulated kinase 3 (Homo sapiens) (UniProt O43781); assay: Inhibition of full length recombinant GST-tagged human DYRK3 expressed in baculovirus expression system at 1 uM by FRET assay relative to control
[6] = molecular target: Phosphorylase b kinase gamma catalytic chain, skeletal muscle/heart isoform (Homo sapiens) (UniProt Q16816); assay: Inhibition of recombinant full length GST-tagged human PHKgamma1 expressed in baculovirus expression system at 1 uM by FRET assay relative to control
Outline: (§2)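 Single-concentration screen at 1 μM in Life Technologies SelectScreen, across a 220-kinase panel. Z′-LYTE format measures phosphorylation of a labeled peptide by FRET. Results are reported as percent inhibition.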

Homo sapiens [7] = species on record: Homo sapiens; assay: Binding affinity to L-type calcium channel verapamil/phenylalkylamine binding site (unknown origin) receptor at 10 uM relative to control; outline: as §1
[8] = molecular target: Serine/threonine-protein kinase Nek4 (Homo sapiens) (UniProt P51957); assay: Inhibition of recombinant full length GST-tagged human NEK4 expressed in baculovirus expression system at 1 uM by FRET assay relative to control; outline: as §2
[9] = molecular target: Mitogen-activated protein kinase 12 (Homo sapiens) (UniProt P53778); assay: Inhibition of recombinant full length His-tagged human p38gamma expressed in baculovirus expression system at 1 uM by FRET assay relative to control
[10] = molecular target: Myosin light chain kinase, smooth muscle (Homo sapiens) (UniProt Q15746); assay: Inhibition of recombinant human full length N-terminal GST-tagged smMLCK catalytic domain expressed in baculovirus expression system at 1 uM by FRET assay relative to control
[11] = molecular target: Insulin receptor-related protein (Homo sapiens) (UniProt P14616); assay: Inhibition of recombinant GST-tagged human IRR cytoplasmic domain (944 to 1297 residues) expressed in baculovirus expression system at 1 uM by FRET relative to control
Outline: (§3)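 Single-point screen at 1 μM compound in a 220-kinase panel run by Life Technologies (SelectScreen). Z′-LYTE format: phosphorylation of a labeled peptide substrate read by FRET. Values are reported as percent inhibition.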

[12] = molecular target: Platelet-derived growth factor receptor alpha (Homo sapiens) (UniProt P16234); assay: Inhibition of recombinant GST-tagged human PDGFRalpha cytoplasmic domain expressed in baculovirus expression system at 1 uM by FRET assay relative to control; outline: as §3
[13] = molecular target: Dual specificity protein kinase TTK (Homo sapiens) (UniProt P33981); assay: Inhibition of recombinant full length GST-tagged human TTK expressed in baculovirus expression system at 1 uM by FRET assay relative to control
[14] = molecular target: Death-associated protein kinase 1 (Homo sapiens) (UniProt P53355); assay: Inhibition of recombinant N-terminal GST-tagged human DAPK1 (1 to 363 residues) expressed in baculovirus expression system at 1 uM by FRET assay relative to control; outline: as §2
[15] = molecular target: Serine/threonine-protein kinase PLK1 (Homo sapiens) (UniProt P53350); assay: Inhibition of full length recombinant His-tagged human PLK1 expressed in baculovirus expression system at 1 uM by FRET assay relative to control
[16] = molecular target: D(1A) dopamine receptor (Homo sapiens) (UniProt P21728); assay: Binding affinity to recombinant full length human D1 dopamine receptor at 10 uM relative to control; outline: as §1
[17] = molecular target: MAP/microtubule affinity-regulating kinase 3 (Homo sapiens) (UniProt P27448); assay: Inhibition of recombinant full length GST-tagged human MARK3 expressed in baculovirus expression system at 1 uM by FRET assay relative to control; outline: as §2
[18] = molecular target: Nicotinic acetylcholine receptor alpha-1/beta-1/delta/epsilon (Homo sapiens) (UniProt P02708+P11230+Q07001+Q04844); assay: Binding affinity to (alpha1)2beta1deltaepsilon nAChR (unknown origin) receptor at 10 uM relative to control; format: protein-complex assay; outline: as §1
[19] = molecular target: Muscle, skeletal receptor tyrosine-protein kinase (Homo sapiens) (UniProt O15146); assay: Inhibition of recombinant GST-tagged human MUSK cytoplasmic domain expressed in baculovirus expression system at 1 uM by FRET assay relative to control; outline: as §3
Sequence of Muscle, skeletal receptor tyrosine-protein kinase (Homo sapiens) (O15146 whole entry, the tested form may be a part): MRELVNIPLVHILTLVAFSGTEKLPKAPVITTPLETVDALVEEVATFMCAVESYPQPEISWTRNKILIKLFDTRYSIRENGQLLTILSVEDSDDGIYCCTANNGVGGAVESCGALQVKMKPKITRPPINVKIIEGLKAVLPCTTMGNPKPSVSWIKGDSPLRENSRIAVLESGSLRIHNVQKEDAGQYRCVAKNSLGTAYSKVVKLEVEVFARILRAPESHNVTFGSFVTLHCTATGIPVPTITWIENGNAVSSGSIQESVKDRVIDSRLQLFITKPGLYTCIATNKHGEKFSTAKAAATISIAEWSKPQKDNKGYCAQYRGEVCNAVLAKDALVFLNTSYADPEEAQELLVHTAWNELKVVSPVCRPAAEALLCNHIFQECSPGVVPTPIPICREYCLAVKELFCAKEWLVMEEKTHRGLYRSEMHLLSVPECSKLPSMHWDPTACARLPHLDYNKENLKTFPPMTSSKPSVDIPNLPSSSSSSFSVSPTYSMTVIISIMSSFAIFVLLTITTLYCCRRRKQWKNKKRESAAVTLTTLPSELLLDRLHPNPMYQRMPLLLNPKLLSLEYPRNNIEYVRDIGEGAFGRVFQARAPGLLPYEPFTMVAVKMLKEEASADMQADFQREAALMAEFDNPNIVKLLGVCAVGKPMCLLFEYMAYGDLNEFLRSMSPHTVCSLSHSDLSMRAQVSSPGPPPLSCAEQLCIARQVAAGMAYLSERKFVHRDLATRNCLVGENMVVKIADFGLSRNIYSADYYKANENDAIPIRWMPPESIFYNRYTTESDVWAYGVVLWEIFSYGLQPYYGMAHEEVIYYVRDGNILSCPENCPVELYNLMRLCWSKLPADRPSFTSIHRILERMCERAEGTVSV

Sequence of Receptor-type tyrosine-protein kinase FLT3 (P36888 whole entry, the tested form may be a part): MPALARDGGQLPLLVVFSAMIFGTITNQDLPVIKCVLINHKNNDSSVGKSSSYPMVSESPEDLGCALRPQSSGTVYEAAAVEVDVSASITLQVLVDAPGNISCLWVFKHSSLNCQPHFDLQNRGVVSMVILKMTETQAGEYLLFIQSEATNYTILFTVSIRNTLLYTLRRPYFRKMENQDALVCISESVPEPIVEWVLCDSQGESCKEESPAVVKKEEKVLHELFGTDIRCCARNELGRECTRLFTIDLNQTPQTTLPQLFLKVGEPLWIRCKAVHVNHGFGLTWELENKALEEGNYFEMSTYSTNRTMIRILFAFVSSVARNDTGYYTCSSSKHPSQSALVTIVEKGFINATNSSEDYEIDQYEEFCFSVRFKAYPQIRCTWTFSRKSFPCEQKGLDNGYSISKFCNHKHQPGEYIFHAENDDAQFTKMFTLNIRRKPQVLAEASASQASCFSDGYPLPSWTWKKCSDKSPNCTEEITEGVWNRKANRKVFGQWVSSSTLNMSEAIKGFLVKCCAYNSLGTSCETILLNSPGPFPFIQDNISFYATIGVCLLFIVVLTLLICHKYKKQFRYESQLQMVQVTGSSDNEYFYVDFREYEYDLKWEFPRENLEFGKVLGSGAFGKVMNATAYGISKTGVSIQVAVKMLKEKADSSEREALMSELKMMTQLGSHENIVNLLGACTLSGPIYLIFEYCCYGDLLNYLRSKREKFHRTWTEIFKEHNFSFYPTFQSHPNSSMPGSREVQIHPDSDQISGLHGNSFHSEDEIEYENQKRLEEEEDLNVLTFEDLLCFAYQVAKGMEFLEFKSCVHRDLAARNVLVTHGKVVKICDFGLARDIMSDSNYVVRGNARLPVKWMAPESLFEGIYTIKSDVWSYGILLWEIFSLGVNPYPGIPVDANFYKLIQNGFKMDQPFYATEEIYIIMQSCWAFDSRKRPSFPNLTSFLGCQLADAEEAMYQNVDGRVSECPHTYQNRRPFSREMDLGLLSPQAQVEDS
Sequence of Mitogen-activated protein kinase 12 (Homo sapiens) (P53778 whole entry, the tested form may be a part): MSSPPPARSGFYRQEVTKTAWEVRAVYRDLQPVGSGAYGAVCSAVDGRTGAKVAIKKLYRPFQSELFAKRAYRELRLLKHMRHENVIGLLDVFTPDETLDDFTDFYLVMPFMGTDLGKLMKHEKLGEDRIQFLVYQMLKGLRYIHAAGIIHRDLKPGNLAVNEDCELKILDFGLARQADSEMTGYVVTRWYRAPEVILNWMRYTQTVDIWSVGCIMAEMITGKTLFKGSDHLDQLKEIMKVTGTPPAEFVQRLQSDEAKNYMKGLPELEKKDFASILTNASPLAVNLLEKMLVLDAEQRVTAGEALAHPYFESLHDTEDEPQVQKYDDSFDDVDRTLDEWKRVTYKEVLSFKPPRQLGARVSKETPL
Sequence of Insulin receptor-related protein (Homo sapiens) (P14616 27-742 limits assumed): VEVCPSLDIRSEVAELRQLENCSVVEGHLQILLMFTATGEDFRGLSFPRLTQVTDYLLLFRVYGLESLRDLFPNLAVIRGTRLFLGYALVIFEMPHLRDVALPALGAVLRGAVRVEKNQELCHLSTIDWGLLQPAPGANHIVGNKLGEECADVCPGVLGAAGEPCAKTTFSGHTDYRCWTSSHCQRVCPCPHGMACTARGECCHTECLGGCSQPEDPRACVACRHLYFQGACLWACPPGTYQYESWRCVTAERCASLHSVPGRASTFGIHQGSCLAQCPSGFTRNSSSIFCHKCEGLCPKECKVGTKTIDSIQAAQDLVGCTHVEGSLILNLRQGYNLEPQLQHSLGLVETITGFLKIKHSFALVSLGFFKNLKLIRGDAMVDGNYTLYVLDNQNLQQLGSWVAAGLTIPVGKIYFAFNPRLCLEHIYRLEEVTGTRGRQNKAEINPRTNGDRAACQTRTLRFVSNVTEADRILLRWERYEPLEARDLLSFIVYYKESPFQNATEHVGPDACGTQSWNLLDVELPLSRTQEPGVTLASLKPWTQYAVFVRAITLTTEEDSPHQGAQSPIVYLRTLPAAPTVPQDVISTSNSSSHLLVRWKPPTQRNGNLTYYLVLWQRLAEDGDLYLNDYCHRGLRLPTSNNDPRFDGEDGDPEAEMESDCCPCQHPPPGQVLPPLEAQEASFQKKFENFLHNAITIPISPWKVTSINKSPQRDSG
Sequence of Insulin receptor-related protein (Homo sapiens) (P14616 747-1297 limits assumed): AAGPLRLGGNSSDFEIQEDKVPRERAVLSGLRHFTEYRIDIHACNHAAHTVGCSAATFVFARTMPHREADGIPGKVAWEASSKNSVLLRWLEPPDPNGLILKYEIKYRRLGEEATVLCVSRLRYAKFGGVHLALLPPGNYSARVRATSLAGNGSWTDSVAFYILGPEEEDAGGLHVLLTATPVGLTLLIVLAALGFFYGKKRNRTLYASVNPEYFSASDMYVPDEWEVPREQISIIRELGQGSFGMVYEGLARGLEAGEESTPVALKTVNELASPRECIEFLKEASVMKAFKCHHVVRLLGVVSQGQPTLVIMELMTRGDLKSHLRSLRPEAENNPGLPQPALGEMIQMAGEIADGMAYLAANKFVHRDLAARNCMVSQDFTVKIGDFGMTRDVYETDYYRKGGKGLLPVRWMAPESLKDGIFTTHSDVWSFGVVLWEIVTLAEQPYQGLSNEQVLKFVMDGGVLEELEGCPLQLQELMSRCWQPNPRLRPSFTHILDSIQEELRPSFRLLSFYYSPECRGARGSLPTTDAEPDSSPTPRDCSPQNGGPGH
Sequence of Dual specificity protein kinase TTK (Homo sapiens) (P33981 whole entry, the tested form may be a part): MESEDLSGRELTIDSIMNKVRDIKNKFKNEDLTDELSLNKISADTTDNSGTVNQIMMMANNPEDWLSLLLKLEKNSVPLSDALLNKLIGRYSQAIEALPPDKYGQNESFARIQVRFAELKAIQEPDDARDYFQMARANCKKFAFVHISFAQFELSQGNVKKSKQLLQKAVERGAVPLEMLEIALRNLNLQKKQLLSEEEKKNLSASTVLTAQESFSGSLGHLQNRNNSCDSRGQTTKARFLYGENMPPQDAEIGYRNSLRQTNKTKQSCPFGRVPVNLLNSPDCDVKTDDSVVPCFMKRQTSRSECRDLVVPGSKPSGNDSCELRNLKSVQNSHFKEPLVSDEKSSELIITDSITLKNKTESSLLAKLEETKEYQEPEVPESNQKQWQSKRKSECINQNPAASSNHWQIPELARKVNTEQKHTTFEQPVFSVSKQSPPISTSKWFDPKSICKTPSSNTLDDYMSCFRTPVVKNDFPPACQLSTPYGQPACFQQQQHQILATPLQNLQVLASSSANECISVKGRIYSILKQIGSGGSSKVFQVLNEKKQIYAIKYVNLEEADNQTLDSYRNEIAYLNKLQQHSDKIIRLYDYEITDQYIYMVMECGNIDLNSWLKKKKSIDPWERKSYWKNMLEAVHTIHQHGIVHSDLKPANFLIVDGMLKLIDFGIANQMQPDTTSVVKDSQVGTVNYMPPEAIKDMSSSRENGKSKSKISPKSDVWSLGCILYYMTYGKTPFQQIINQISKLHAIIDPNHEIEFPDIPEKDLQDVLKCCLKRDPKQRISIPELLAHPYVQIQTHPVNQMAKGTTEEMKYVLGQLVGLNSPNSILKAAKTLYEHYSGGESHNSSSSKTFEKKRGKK
Sequence of Serine/threonine-protein kinase PLK1 (Homo sapiens) (P53350 whole entry): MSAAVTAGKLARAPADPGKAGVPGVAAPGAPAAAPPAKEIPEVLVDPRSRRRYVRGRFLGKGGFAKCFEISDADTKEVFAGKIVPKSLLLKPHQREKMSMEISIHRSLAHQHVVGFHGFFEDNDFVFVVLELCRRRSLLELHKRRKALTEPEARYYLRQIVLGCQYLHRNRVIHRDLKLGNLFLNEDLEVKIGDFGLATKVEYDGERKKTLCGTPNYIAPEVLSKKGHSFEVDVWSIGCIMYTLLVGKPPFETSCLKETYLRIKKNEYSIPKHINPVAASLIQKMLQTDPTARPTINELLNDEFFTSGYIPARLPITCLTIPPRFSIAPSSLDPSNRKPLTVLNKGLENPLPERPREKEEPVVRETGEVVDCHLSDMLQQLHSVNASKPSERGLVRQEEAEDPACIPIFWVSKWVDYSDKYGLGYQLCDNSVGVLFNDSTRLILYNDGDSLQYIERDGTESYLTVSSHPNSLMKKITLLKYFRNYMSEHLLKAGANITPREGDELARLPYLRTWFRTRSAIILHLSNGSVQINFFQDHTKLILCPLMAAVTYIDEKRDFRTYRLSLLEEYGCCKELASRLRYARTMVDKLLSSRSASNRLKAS

Structure (SMILES): Nc1ncc(-c2cc([C@H]3[C@@H]4CN(C5COC5)C[C@@H]43)n(CC3CC3)n2)cc1C(F)(F)F
- IC50 [1]: 0.238 µM
- Kd [2]: 0.0051 µM
- inhibition [3]: 1.3%
- Activity (Homo sapiens [4]): > 50%
- inhibition [5]: -7.9%
- inhibition [6]: 3%
- Activity (Homo sapiens [7]): > 50%
- inhibition [8]: 2.4%
- inhibition [9]: 7.8%
- inhibition [10]: 11.7%
- inhibition [11]: 15.9%
- inhibition [12]: 11.1%
- inhibition [13]: 11.2%
- inhibition [14]: 14%
- inhibition [15]: -0.4%
- Activity [16]: > 50%
- inhibition [17]: 14.1%
- Activity [18]: > 50%
- inhibition [19]: 27.8%

Structure (SMILES): CC(C)n1nc(-c2cnc(N)c(OC(F)(F)F)c2)cc1[C@H]1[C@@H]2CN(C3COC3)C[C@@H]21
- IC50 [1]: 0.709 µM
- Kd [2]: 0.011 µM
- inhibition [3]: 11.3%
- Activity (Homo sapiens [4]): > 50%
- inhibition [5]: 0.6%
- inhibition [6]: 4%
- Activity (Homo sapiens [7]): > 50%
- inhibition [8]: 0.1%
- inhibition [9]: 7.8%
- inhibition [10]: 19.6%
- inhibition [11]: 32.7%
- inhibition [12]: 7.1%
- inhibition [13]: 14.2%
- inhibition [14]: -5.1%
- inhibition [15]: 5%
- Activity [16]: > 50%
- inhibition [17]: 16.8%
- Activity [18]: > 50%
- inhibition [19]: 4%
